Laboratory results reported in ChEMBL document CHEMBL4619800, “β-Hydroxy- and β-Aminophosphonate Acyclonucleosides as Potent Inhibitors of Plasmodium falciparum Growth” (J Med Chem, 2020).
Calls of active or inactive are those of the source. No cut-off for these calls is given here.

Legend:
[1] = Toxicity in human K562 cells assessed as effect on cell growth measured after 24 hrs by [3H]thymidine incorporation based assay
In short: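 K562 cells seeded at 8000 per well in RPMI 1640 with 10% FCS. Incubated 24 h at 37 °C, 5% CO₂ with a range of compound concentrations. Then 0.5 μCi [³H]thymidine added for 6 h. Freeze-thaw, harvest of macromolecules and scintillation counting, with medium-only background subtracted.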

Plasmodium falciparum [2] = experiment: Antiplasmodial activity against Plasmodium falciparum 3D7 infected in erythrocytes assessed as reduction in [3H]hypoxanthine incorporation preincubated for 48 hrs followed by [3H]hypoxanthine addition and measured after 18 hrs by topcount scintillation counting analysis; assay type: functional, organism-based
In short: (§1)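 Modified Desjardins test. Infected erythrocytes at 1.5% final hematocrit and 0.6% parasitemia, in HEPES-buffered RPMI 1640 with 10% AB human serum and a range of compound concentrations, for 48 h. Then [³H]hypoxanthine (0.5 μCi/well) added for 18 h. Freeze-thaw lysis, filter harvest, scintillation counting, uninfected-erythrocyte background subtracted. IC50 from sigmoidal variable-slope regression. Mean of ≥3 independent experiments in duplicate.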

[3] = Selectivity index, ratio of IC50 for human K562 cells to IC50 for antiplasmodial activity against Plasmodium falciparum 3D7 infected in erythrocytes; assay type: toxicity, cell-based; settings: K562 cells versus Plasmodium falciparum 3D7 in erythrocytes, read-out: Ratio IC50
Plasmodium falciparum [4] = experiment: (§2) Antiplasmodial activity against synchronized ring stage Plasmodium falciparum 3D7 infected in erythrocytes assessed as effect on parasite development by measuring late schizont stage parasitemia at 2 uM supplemented with fresh medium containing compound every 24 hrs measured at 48 hrs by Giemsa/Diff-quick staining based fluorescence microscopic analysis (reference value: 0.4%); assay type: functional
In short: (§3)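 Tightly synchronized ring-stage culture at 2.5% hematocrit and 1–2% parasitemia, treated or not with 2 μM for 69 h, with drug-containing medium renewed every 24 h. Thin smears taken every 6 h, methanol-fixed and stained with Diff-Quick (pH 7.2). Parasitemia scored by parasite stage, and morphology examined.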

Plasmodium falciparum [5] = experiment: as §2, with “42” for “48”, “1.9%)” for “0.4%)”; assay type: functional; in short: as §3
Plasmodium falciparum [6] = experiment: as §2, with “ring” for “late schizont”, “uM” for “uM supplemented with fresh medium containing compound every 24 hrs”, “immediately” for “at 48 hrs”, “2.1%)” for “0.4%)”; assay type: functional; in short: as §3
Plasmodium falciparum [7] = experiment: as §2, with “early” for “late”, “39” for “48”, “2.1%)” for “0.4%)”; assay type: functional; in short: as §3
Plasmodium falciparum [8] = experiment: as §2, with “ring” for “late schizont”, “measured after” for “supplemented with fresh medium containing compound every”, “24” for “24 hrs measured at 48”, “2.1%)” for “0.4%)”; assay type: functional; in short: as §3
Plasmodium falciparum [9] = experiment: as §2, with “ring” for “late schizont”, “9.9%)” for “0.4%)”; assay type: functional; in short: as §3
Plasmodium falciparum [10] = experiment: as §2, with “ring” for “late schizont”, “69” for “48”, “11.1%)” for “0.4%)”; assay type: functional; in short: as §3
Plasmodium falciparum [11] = experiment: (§4) Antiplasmodial activity against segmented schizont stage Plasmodium falciparum 3D7 infected in erythrocytes assessed as effect on merozoite development at 2 uM supplemented with fresh medium containing compound every 24 hrs measured at 45 hrs by Hoechst staining based immunofluorescence microscopic analysis; assay type: functional, organism-based
In short: (§5)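 Tightly synchronized ring-stage culture at 2.5% hematocrit and 1–2% parasitemia, treated or not with 2 μM; drug-containing medium changed every 24 h. At 45 h (segmented schizonts), smears fixed in 4% formaldehyde/PBS, glycine-quenched, Triton X-100-permeabilized and BSA-blocked. Stained with α-mTIP and α-MSP1 antibodies, then secondaries, with Hoechst labelling nuclei.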

Plasmodium falciparum [12] = experiment: as §4, with “DNA content” for “development”; assay type: functional, organism-based; in short: as §5
Plasmodium falciparum [13] = experiment: Antiplasmodial activity against chloroquine-resistant Plasmodium falciparum FcM29 infected in erythrocytes assessed as reduction in [3H]hypoxanthine incorporation preincubated for 48 hrs followed by [3H]hypoxanthine addition and measured after 18 hrs by topcount scintillation counting analysis; assay type: functional, organism-based; in short: as §1
Plasmodium falciparum [14] = experiment: Antiplasmodial activity against chloroquine-resistant Plasmodium falciparum W2 infected in erythrocytes assessed as reduction in [3H]hypoxanthine incorporation preincubated for 48 hrs followed by [3H]hypoxanthine addition and measured after 18 hrs by topcount scintillation counting analysis; assay type: functional, organism-based; in short: as §1
Plasmodium berghei [15] = experiment: Antiplasmodial activity against Plasmodium berghei ANKA infected in ip dosed Swiss NMRI mouse assessed as reduction in parasitemia administered once daily for 4 days measured 24 hrs post-last dose by Giemsa-staining based assay; assay type: functional
In short: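 Female Swiss NMRI mice infected on day 0 by IV injection of 10⁷ P. berghei ANKA-infected erythrocytes. Dosed ip once daily for 4 days from day 1, 3 mice per group. Test doses 0–30 mg/kg in 0.9% NaCl; artesunate 0–27 mg/kg in DMSO. Controls received vehicle. Parasitemia counted on day 5 from Giemsa-stained smears, and ED50 taken as the dose giving 50% parasitemia reduction.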

Plasmodium berghei [16] = experiment: Antiplasmodial activity against Plasmodium berghei ANKA infected in Swiss NMRI mouse assessed as parasitemia at 30 mg/kg, ip administered once daily for 4 days measured on day 11 by Giemsa-staining based assay relative to control; assay type: functional
In short: (§6)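 Female Swiss NMRI mice infected on day 0 by IV caudal-vein injection of 10⁷ P. berghei ANKA-infected erythrocytes (clone 2.34). Compound given ip in 0.9% NaCl, 100 μL per mouse, 3 mice per group. Either one daily dose for 4 consecutive days from day 1, or a single dose on day 1. Parasitemia counted on Giemsa-stained thin smears and followed for 30 days. Controls received vehicle only.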

Plasmodium berghei [17] = experiment: Antiplasmodial activity against Plasmodium berghei ANKA infected in Swiss NMRI mouse assessed as parasitemia at 30 mg/kg, ip administered once daily for 4 days measured on day 14 by Giemsa-staining based assay relative to control; assay type: functional; in short: as §6
Plasmodium berghei [18] = experiment: Antiplasmodial activity against Plasmodium berghei ANKA infected in Swiss NMRI mouse assessed as reduction in parasitemia at 30 mg/kg, ip administered as single dose by Giemsa-staining based assay relative to control; assay type: functional; parameters: scale not given: the % may be the effect or the level left; in short: as §6
Plasmodium berghei [19] = experiment: Antiplasmodial activity against Plasmodium berghei ANKA infected in po dosed Swiss NMRI mouse assessed as reduction in parasitemia administered once daily for 4 days measured 24 hrs post-last dose by Giemsa-staining based assay; assay type: functional
In short: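 Female Swiss NMRI mice infected on day 0 by IV injection of 10⁷ P. berghei ANKA-infected erythrocytes. Oral dosing in water (100 μL, 3 mice per group) at 0, 1, 3, 10 and 30 mg/kg, once daily for 4 days from day 1. Water-only controls. Day-5 parasitemia counted on Giemsa-stained thin smears, and ED50 derived as the dose reducing parasitemia by 50%.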

Compound	IC50 at 24 h [1]	IC50 (Plasmodium falciparum [2])	selectivity ratio [3]	also measured
CCN(CC)CCCC(C)Nc1ccnc2cc(Cl)ccc12 (stereo not drawn) [CHLOROQUINE]	25.3 µM	–	–	–
O=c1[nH]c(=O)c2ncn(CC[C@H](O)CP(=O)(O)O)c2[nH]1	> 1000 µM	910 µM	> 1	–
O=c1[nH]c(=O)c2ncn(CC[C@@H](O)CP(=O)(O)O)c2[nH]1	> 1000 µM	590 µM	–	–
O=c1[nH]cnc2c1ncn2CC[C@H](O)CP(=O)(O)O	> 1000 µM	> 1000 µM	–	–
Nc1nc(N)c2ncn(C[C@H](O)CP(=O)(O)O)c2n1	> 1000 µM	510 µM	> 2	–
Nc1ncnc2c1ncn2C[C@H](O)CP(=O)(O)O	> 1000 µM	> 1000 µM	–	–
Nc1nc(N)c2ncn(CC[C@H](N)CP(=O)(O)O)c2n1	> 1000 µM	> 100 µM	–	–
Nc1ncnc2c1ncn2C[C@@H](O)CP(=O)(O)O	> 1000 µM	> 1000 µM	–	–
Nc1nc(N)c2ncn(CC[C@H](O)CP(=O)(O)O)c2n1	> 1000 µM	> 1000 µM	–	–
Nc1nc(N)c2ncn(CC[C@@H](N)CP(=O)(O)O)c2n1	> 1000 µM	> 100 µM	–	–
Nc1nc(F)nc2c1ncn2CC[C@@H](O)CP(=O)(O)O	> 1000 µM	26.3 µM	> 38	–
Nc1nc2c(ncn2CC[C@@H](O)CP(=O)([O-])[O-])c(=O)[nH]1.[Na+].[Na+]	> 1000 µM	0.074 µM	> 1350	Activity (Plasmodium falciparum [4]): 1.3%; Activity (Plasmodium falciparum [5]): 1.7%; Activity (Plasmodium falciparum [6]): 2.1%; Activity (Plasmodium falciparum [7]): 2.1%; Activity (Plasmodium falciparum [8]): 2.1%; Activity (Plasmodium falciparum [9]): 0.6%; Activity (Plasmodium falciparum [10]): 0%; Activity (Plasmodium falciparum [11]): inactive; Activity (Plasmodium falciparum [12]): inactive; IC50 (Plasmodium falciparum [13]): 0.03 µM; IC50 (Plasmodium falciparum [14]): 0.045 µM; ED50 (Plasmodium berghei [15]): 0.56 mg/kg; Activity (Plasmodium berghei [16]): 6.9 - 16.7%; Activity (Plasmodium berghei [17]): 1.7%; Activity (Plasmodium berghei [18]): 95%; ED50 (Plasmodium berghei [19]): 30 mg/kg
Nc1nc(O)c2ncn(CC/C=C\P(=O)(O)O)c2n1	> 1000 µM	> 100 µM	–	–
Nc1nc(N)c2ncn(C[C@@H](O)CP(=O)(O)O)c2n1	> 1000 µM	327 µM	> 2.6	–
Nc1nc2c(ncn2C[C@@H](O)CP(=O)(O)O)c(=O)[nH]1	> 1000 µM	> 1000 µM	–	–
Nc1nc2c(ncn2C[C@H](O)CP(=O)(O)O)c(=O)[nH]1	> 1000 µM	595 µM	> 1.7	–
C[C@H]1[C@H](OC(=O)CCC(=O)O)O[C@@H]2O[C@@]3(C)CC[C@H]4[C@H](C)CC[C@@H]1[C@@]24OO3 [ARTESUNATE]	–	–	–	ED50 (Plasmodium berghei [15]): 0.1 mg/kg
Nc1ncnc2c1ncn2CC[C@@H](O)CP(=O)(O)O	> 1000 µM	> 1000 µM	–	–
Nc1nc(N)c2ncn(CC[C@@H](O)CP(=O)(O)O)c2n1	> 1000 µM	48 µM	> 21	–
O=c1[nH]cnc2c1ncn2CC[C@@H](O)CP(=O)(O)O	> 1000 µM	> 1000 µM	–	–
Nc1ncnc2c1ncn2CC[C@H](O)CP(=O)(O)O	> 1000 µM	> 1000 µM	–	–
Nc1nc(O)c2ncn(CC[C@H](N)CP(=O)(O)O)c2n1	> 1000 µM	> 100 µM	–	–
Nc1nc(O)c2ncn(CC[C@@H](N)CP(=O)(O)O)c2n1	> 1000 µM	> 100 µM	–	–
Nc1nc(O)c2ncn(CCCCP(=O)(O)O)c2n1	> 1000 µM	74 µM	> 17	–
Nc1ncc2ncn(CC[C@@H](O)CP(=O)(O)O)c2n1	> 1000 µM	67 µM	> 16	–
Nc1nc2c(ncn2CC[C@H](O)CP(=O)(O)O)c(=O)[nH]1	> 1000 µM	6.1 µM	164	IC50 (Plasmodium falciparum [13]): 4.5 µM; IC50 (Plasmodium falciparum [14]): 5.6 µM
